Experimental data published in ChEMBL document CHEMBL1137668, “Activities of several classes of acyclic nucleoside phosphonates against camelpox virus replication in different cell culture models” (Antimicrob Agents Chemother, 2007).
Activity calls are given as the source filed them. The calls are words filed in the database; no cut-off is given here.

Experiments:
Camelpox virus [1] = test: Antiviral activity against Camelpox virus CML1 infected in HEL299 cells assessed as inhibition of virus-induced cytopathic effect after 6 days by Giemsa staining; type: functional, organism-based; conditions: CML1, HEL 299, 144 h
Camelpox virus [2] = test: Antiviral activity against Camelpox virus CML14 infected in HEL299 cells assessed as inhibition of virus-induced cytopathic effect after 6 days by Giemsa staining; type: functional, organism-based; conditions: CML14, HEL 299, 144 h
[3] = Cytotoxicity against HEL299 cells after 4 days by Z1 Coulter counting analysis; type: cell-based, HEL 299; conditions: human, HEL299 cells
Summary of the method: (§1)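 Cell growth inhibition: HEL cells were seeded at 3.5 × 10³ per well and PHKs at 5 × 10³ per well. Serial dilutions were added in duplicate after 1 day (HEL) or 3 days (PHK). After 4 days with compound, cells were trypsinized and counted with a Coulter counter (8 μm lower limit). CC50 is the concentration reducing growth by 50%, mean ± SD of at least two experiments.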

[4] = Selectivity index, ratio of CC50 for HEL299 cells to EC50 for Camelpox virus CML1 infected in HEL299 cells; type: toxicity, cell-based, HEL 299; conditions: human, HEL299 cells; read-out: Ratio CC50/IC50
[5] = Selectivity index, ratio of CC50 for HEL299 cells to EC50 for Camelpox virus CML14 infected in HEL299 cells; type: toxicity, cell-based, HEL 299; conditions: human, HEL299 cells; read-out: Ratio CC50/IC50
Camelpox virus [6] = test: Antiviral activity against Camelpox virus CML1 infected in human PHK assessed as inhibition of virus-induced cytopathic effect after 6 days by Giemsa staining; type: functional, organism-based; conditions: CML1, 144 h
Camelpox virus [7] = test: Antiviral activity against Camelpox virus CML14 infected in human PHK assessed as inhibition of virus-induced cytopathic effect after 6 days by Giemsa staining; type: functional, organism-based; conditions: CML14, 144 h
[8] = Cytotoxicity against human PHK after 4 days by Z1 Coulter counting analysis; conditions: PHK cells; summary of the method: as §1
[9] = Selectivity index, ratio of CC50 for human PHK to EC50 for Camelpox virus CML1 infected in human PHK
[10] = Selectivity index, ratio of CC50 for human PHK to EC50 for Camelpox virus CML14 infected in human PHK
Camelpox virus [11] = test: Antiviral activity against Camelpox virus CML1 infected in HEL299 cells assessed as reduction in viral titer after 6 days postinfection by virus yield reduction assay; type: functional; conditions: for Activity: HEL 299; for EC99: CML1, HEL 299, 144 h
Camelpox virus [12] = test: Antiviral activity against Camelpox virus CML14 infected in HEL299 cells assessed as reduction in viral titer after 6 days postinfection by virus yield reduction assay; type: functional; conditions: for EC99: CML14, HEL 299, 144 h; for Activity: HEL 299
Camelpox virus [13] = test: Antiviral activity against Camelpox virus CML1 infected in human PHK assessed as reduction in viral titer after 6 days postinfection by virus yield reduction assay; type: functional; conditions: for EC99: CML1, 144 h
Camelpox virus [14] = test: Antiviral activity against Camelpox virus CML14 infected in human PHK assessed as reduction in viral titer after 6 days postinfection by virus yield reduction assay; type: functional; conditions: for EC99: CML14, 144 h
Camelpox virus [15] = test: Antiviral activity against Camelpox virus CML1 infected in differentiated human PHK raft culture assessed as inhibition of viral replication at 6 uM treated after 7 days postinfection by virus yield reduction assay; type: functional, organism-based
Camelpox virus [16] = test: Antiviral activity against Camelpox virus CML1-induced cytopathic effect in human PHK raft culture assessed as full protection of differentiated epithelium at 65 uM treated after 7 days postinfection; type: functional, organism-based
Camelpox virus [17] = test: Antiviral activity against Camelpox virus CML1 infected in differentiated human PHK raft culture assessed as reduction in viral titer determined in HEL299 cells treated after 7 days postinfection by virus yield reduction assay; type: functional; conditions: CML1, HEL 299, 168 h
Camelpox virus [18] = test: Antiviral activity against Camelpox virus CML1 infected in HEL299 cells assessed as inhibition of viral replication at 5 to 13 uM after 6 days postinfection by virus yield reduction assay; type: functional, HEL 299; design: scale not given: the % may be the effect or the level left
Camelpox virus [19] = test: Antiviral activity against Camelpox virus CML14 infected in HEL299 cells assessed as inhibition of viral replication at 5 to 13 uM after 6 days postinfection by virus yield reduction assay; type: functional, HEL 299; design: scale not given: the % may be the effect or the level left
Camelpox virus [20] = test: Antiviral activity against Camelpox virus CML1 infected in human PHK assessed as inhibition of viral replication at 5 to 13 uM after 6 days postinfection by virus yield reduction assay; type: functional; design: scale not given: the % may be the effect or the level left
Camelpox virus [21] = test: Antiviral activity against Camelpox virus CML14 infected in human PHK assessed as inhibition of viral replication at 5 to 13 uM after 6 days postinfection by virus yield reduction assay; type: functional; design: scale not given: the % may be the effect or the level left
Camelpox virus [22] = test: Antiviral activity against Camelpox virus CML1 infected in HEL299 cells assessed as suppression of viral replication at 73 uM after 6 days postinfection by virus yield reduction assay; type: functional, organism-based; conditions: HEL 299
Camelpox virus [23] = test: Antiviral activity against Camelpox virus CML14 infected in HEL299 cells assessed as suppression of viral replication at 73 uM after 6 days postinfection by virus yield reduction assay; type: functional, organism-based; conditions: HEL 299
Camelpox virus [24] = test: Antiviral activity against Camelpox virus CML1 infected in human PHK assessed as suppression of viral replication at 73 uM after 6 days postinfection by virus yield reduction assay; type: functional, organism-based
Camelpox virus [25] = test: Antiviral activity against Camelpox virus CML14 infected in human PHK assessed as suppression of viral replication at 73 uM after 6 days postinfection by virus yield reduction assay; type: functional, organism-based
Camelpox virus [26] = test: Antiviral activity against Camelpox virus CML1 infected in human PHK epithelial raft culture assessed as inhibition of virus-induced cytopathic effect at 1.8 uM after 7 days postinfection; type: functional, organism-based
Camelpox virus [27] = test: Antiviral activity against Camelpox virus CML1 infected in human PHK raft culture assessed as inhibition of virus-induced cytopathic effect at 7 uM treated after 7 days postinfection; type: functional, organism-based
Camelpox virus [28] = test: Antiviral activity against Camelpox virus CML1 infected in human PHK raft culture assessed as inhibition of virus-induced cytopathic effect at 18 uM treated after 7 days postinfection; type: functional, organism-based
[29] = Cytotoxicity against differentiated epithelium of human PHK raft culture at 5 ug/ml after 4 days by Z1 Coulter counting analysis; conditions: 96 h
[30] = Cytotoxicity against differentiated epithelium of human PHK raft culture at 76 uM after 4 days by Z1 Coulter counting analysis; conditions: 96 h
Camelpox virus [31] = test: Antiviral activity against Camelpox virus CML1 infected in human PHK raft culture assessed as complete protection of differentiated cells against viral replication at 72 uM after 7 days postinfection; type: functional, organism-based
Camelpox virus [32] = test: Antiviral activity against Camelpox virus CML1-induced cytopathic effect in human PHK raft culture assessed as full protection of differentiated epithelium at 164uM treated after 7 days postinfection; type: functional, organism-based

SMILES	EC50 (Camelpox virus [1]) [µM]	EC50 (Camelpox virus [2]) [µM]	CC50 at 96 h [3] [µM]	selectivity ratio [4]	selectivity ratio [5]	EC50 (Camelpox virus [6]) [µM]	EC50 (Camelpox virus [7]) [µM]	CC50 at 96 h [8] [µM]	Ratio CC50/IC50 [9]	Ratio CC50/IC50 [10]	Activity (Camelpox virus [11])	EC99 (Camelpox virus [12]) [µM]	Activity (Camelpox virus [12])	Activity (Camelpox virus [13])	Activity (Camelpox virus [14])	EC99 (Camelpox virus [14]) [µM]	EC99 (Camelpox virus [11]) [µM]	EC99 (Camelpox virus [17]) [µM]	also measured
Nc1nc(N)c2ncn(C[C@@H](CO)OCP(=O)(O)O)c2n1	0.2	0.6	45	249	70	0.8	1.2	2	2	1	Dose-dependent effect	1	Dose-dependent effect	Dose-dependent effect	Dose-dependent effect	2	–	–	Activity (Camelpox virus [15]): Active
Nc1ccn(C[C@@H](CO)OCP(=O)(O)O)c(=O)n1.O.O [CIDOFOVIR]	8.2	6.6	192	23	29	5.3	8.8	7	1	1	Dose-dependent effect	–	Dose-dependent effect	Dose-dependent effect	Dose-dependent effect	–	58	6	EC99 (Camelpox virus [13]): 16 µM; Activity (Camelpox virus [16]): Active
CC(C)(C)C(=O)OCOP(=O)(COC(CO)Cn1cnc(N)nc1=O)OCOC(=O)C(C)(C)C (stereo not drawn)	0.02	0.02	5	250	250	0.6	0.3	1	2	4	Dose-dependent effect	–	–	–	–	–	–	–	–
Nc1nccc2c1ncn2C[C@@H](CO)OCP(=O)(O)O	1.5	1.7	30	20	18	3.1	2.1	0.3	0.1	0.1	Dose-dependent effect	–	Dose-dependent effect	Dose-dependent effect	Dose-dependent effect	–	–	–	Activity (Camelpox virus [18]): 99%; Activity (Camelpox virus [19]): 99%; Activity (Camelpox virus [20]): 99%; Activity (Camelpox virus [21]): 99%
Nc1ncn(C[C@@H](CO)OCP(=O)(O)O)c(=O)n1	12.3	12	550	45	46	14.8	9.7	71	5	7	Dose-dependent effect	–	Dose-dependent effect	Dose-dependent effect	Dose-dependent effect	–	–	16	Activity (Camelpox virus [22]): Active; Activity (Camelpox virus [23]): Active; Activity (Camelpox virus [24]): Active; Activity (Camelpox virus [25]): Active; Activity (Camelpox virus [26]): inactive; Activity (Camelpox virus [27]): inactive; Activity (Camelpox virus [28]): inactive; Activity [29]: Toxic
Nc1ncnc(=O)n1C[C@H]1COP(=O)(O)CO1	4.3	3	143	33	48	18	14.8	34	2	2	Dose-dependent effect	–	Dose-dependent effect	Dose-dependent effect	Dose-dependent effect	–	–	67	Activity (Camelpox virus [22]): Active; Activity (Camelpox virus [23]): Active; Activity (Camelpox virus [24]): Active; Activity (Camelpox virus [25]): Active; Activity [30]: Non-toxic; Activity (Camelpox virus [31]): Active
Nc1ccn(C[C@H]2COP(=O)(O)CO2)c(=O)n1 [CYCLIC CIDOFOVIR]	6.1	8.8	335	55	38	7.2	9.1	17	2	2	Dose-dependent effect	–	Dose-dependent effect	Dose-dependent effect	Dose-dependent effect	–	64	38	EC99 (Camelpox virus [13]): 59 µM; Activity (Camelpox virus [32]): Active
Nc1ncnc2c1ncn2C[C@@H](CO)OCP(=O)(O)O	0.5	0.5	32	66	60	1	1.4	1	1	1	Dose-dependent effect	1	Dose-dependent effect	Dose-dependent effect	Dose-dependent effect	2	–	–	–
Nc1ncnc2c1ncn2C[C@H]1COP(=O)(O)CO1	0.2	0.1	63	393	441	1.6	3.1	3	2	1	Dose-dependent effect	2	Dose-dependent effect	Dose-dependent effect	Dose-dependent effect	6	3	–	–
C[C@H](COC1=CC(N)N(O)C(N)=N1)OCP(=O)(O)O (stereo partly drawn)	1.6	2	162	99	82	3.9	4.6	5	1	1	Dose-dependent effect	9.5	Dose-dependent effect	Dose-dependent effect	Dose-dependent effect	9.5	9.5	5	EC99 (Camelpox virus [13]): 9.5 µM
Nc1nc(NC(CO)C(=O)O)c2ncn(CCOCP(=O)(O)O)c2n1 (racemic)	54.5	55.7	3	0.1	0.1	81.8	93.4	2	0.03	0.03	–	–	–	–	–	–	–	–	–
Nc1cc(OCCOCP(=O)(O)O)nc(N)n1	> 189	> 189	66	< 0.3	< 0.3	49.2	53.7	4	0.1	0.1	–	–	–	–	–	–	–	–	–
